In the library only some 3.5% were active in any assay of this set; here they are far more common.
PAFAH2 FP inh: PAFAH2 (human) inhibition; AID 492956; actives 0.99% (n = 340,000); inhibition, % at 3.39 µM; recombinant PAFAH2, FP-rhodamine activity probe, fluorescence polarization;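 active = inhibition above the mean over all tested compounds plus 3 SD, cut at about 30% in these data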;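 note: inhibitors block probe labeling of enzyme so polarization drops; 0% = enzyme with DMSO and 100% = wells lacking PAFAH2 protein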
PREPL inhibitor: inhibits the human prolyl oligopeptidase-like enzyme; recombinant PREPL, fluorescence polarization activity-based probe; inhibition, % at 5.96 µM; actives 0.68% (n = 320,000); AID 2751; in the data active = inhibition above about 43%;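 note: 0% = enzyme with DMSO and 100% = wells lacking enzyme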
PAFAH1B3 FP inh: inhibitors of human PAFAH1B3; Q15102; actives 0.28% (n = 340,000); inhibition, % at 3.39 µM; recombinant PAFAH1B3, FP-rhodamine probe, fluorescence polarization; AID 492972;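 active = inhibition above the screen-wide average of all tested compounds plus 3 SD, cut at about 25% in these data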;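 note: 0% = enzyme with DMSO only and 100% = wells lacking PAFAH1B3 protein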
PAFAH1B2 inh: PAFAH1B2 (human) inhibition. P68402. recombinant PAFAH1B2, FP-rhodamine activity probe, fluorescence polarization. inhibition, % at 3.39 µM. actives 1.2% (n = 340,000);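 active = inhibition above the mean of all tested compounds plus 3 SD, cut at about 24% in these data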;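 note: 0% = enzyme with DMSO and 100% = wells lacking PAFAH1B2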
Target sequence (P68402 whole entry, looked up): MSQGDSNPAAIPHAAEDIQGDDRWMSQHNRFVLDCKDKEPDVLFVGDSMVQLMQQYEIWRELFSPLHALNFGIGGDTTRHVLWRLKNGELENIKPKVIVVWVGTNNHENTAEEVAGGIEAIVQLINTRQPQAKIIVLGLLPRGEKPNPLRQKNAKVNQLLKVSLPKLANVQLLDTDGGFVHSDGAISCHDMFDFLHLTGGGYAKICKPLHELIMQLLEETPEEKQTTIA
pPAFAH inh: inhibitors of human plasma PAF acetylhydrolase (pPAFAH); Q13093; recombinant pPAFAH, FP-rhodamine probe fluorescence polarization; inhibition, % at 3.39 µM; actives 1.5% (n = 330,000); AID 463082;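 active = inhibition above the mean inhibition across the screen plus 3 SD, cut at about 25% in these data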;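 note: inhibitors block binding of the rhodamine activity-based probe so polarization drops; 0% = enzyme with DMSO and 100% = wells lacking pPAFAH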
Target sequence (Q13093 whole entry, looked up): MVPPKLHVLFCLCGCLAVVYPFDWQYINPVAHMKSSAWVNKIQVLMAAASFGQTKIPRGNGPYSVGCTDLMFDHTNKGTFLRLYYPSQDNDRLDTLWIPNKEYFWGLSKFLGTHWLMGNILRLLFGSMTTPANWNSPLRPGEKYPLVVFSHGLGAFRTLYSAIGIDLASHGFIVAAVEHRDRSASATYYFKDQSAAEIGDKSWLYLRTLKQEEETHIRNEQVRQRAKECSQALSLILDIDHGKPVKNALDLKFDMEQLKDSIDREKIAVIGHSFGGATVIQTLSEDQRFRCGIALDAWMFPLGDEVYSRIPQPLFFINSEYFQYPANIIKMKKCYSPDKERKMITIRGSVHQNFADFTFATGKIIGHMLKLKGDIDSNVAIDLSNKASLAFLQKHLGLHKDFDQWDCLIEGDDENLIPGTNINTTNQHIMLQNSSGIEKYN
Apaf1 inhib: blocks human Apaf-1 apoptosome activity | O14727 | reconstituted apoptosome caspase-3 activity, DEVD-Rh110 fluorescence | inhibition, % at 20 µM | actives 0.71% (n = 330,000) | AID 489030; active = inhibition of at least 40% at 20 µM;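 note: plate controls were DMSO wells for no effect and DEVD-CHO caspase inhibitor wells for full effect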
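Material: reconstituted apoptosome with Apaf-1, cytochrome c, caspase-9, procaspase-3, dATP. Technique: Rh110 fluorescence intensity. Buffer or medium: pH 7.5 Hepes buffer with CHAPS, BSA, DTT. Times: 30 min plus 50 min, RT.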
PAFAH2 confirm: PAFAH2 (human) inhibition, confirmed | shares compounds with PAFAH2 FP inh | recombinant PAFAH2, FP-rhodamine activity probe, fluorescence polarization | inhibition, % at 3.39 µM | actives 65% (n = 2,300) | AID 493030;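 active = mean inhibition over three repeats above a set limit taken from the earlier primary screen, cut at about 30% in these data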;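 note: inhibitor blocks binding of rhodamine activity probe so polarization falls; 0% = enzyme with DMSO and 100% = wells lacking PAFAH2 protein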
* marks the source's active call; other numbers are inactive results; nt = no result shown.

SMILES | PAFAH2 FP inh | PREPL inhibitor | PAFAH1B3 FP inh | PAFAH1B2 inh | pPAFAH inh | Apaf1 inhib | PAFAH2 confirm
COc1ccc(C(=O)OCC(=O)NCC2CCCO2)c(F)c1 (centres undefined) | 37.9* | 4.5 | 3.9 | 3.5 | 8.5 | -5.1 | 33.6*
CN(C(=O)COC(=O)c1ccc(NS(=O)(=O)c2cccs2)cc1)C1CCCCC1 | 69.9* | 1.2 | 11.8 | 0.2 | 21.7 | -3.3 | 72.1*
COc1ccc(C(=O)OCC(=O)Nc2ccc(Cl)c(C(F)(F)F)c2)c(OC)c1OC | 67.7* | 18.4 | -2.5 | 3.4 | 20.6 | 15.8 | 76.8*
Cc1cccc2sc(NC(=O)C3CCCO3)nc12 (centres undefined) | -5.8 | 0.9 | 1.7 | -0.3 | 6.5 | -19.8 | nt
CCOc1ccc(C(=O)OCC(=O)NCC2CCCO2)cc1 (centres undefined) | 48.0* | 18.0 | 6.6 | 5.3 | 3.3 | 18.2 | 28.1
CCOc1ccc2oc(C(=O)OCC(=O)NC3CCCC3)c(C)c2c1 | 55.4* | -1.6 | 0.7 | 2.8 | 14.1 | -1.6 | 31.6*
CN(C(=O)COC(=O)c1ccc(Cl)s1)C1(C#N)CCCCC1 | 30.1* | nt | -7.0 | 0.2 | nt | 4.1 | 13.3
Cc1noc(NC(=O)c2ccccc2C(F)(F)F)c1C#N | 37.5* | -0.3 | 7.7 | 0.8 | 2.9 | -14.0 | 1.4
CCCCCn1c(N)c(C#N)c2nc3ccccc3nc21 | -3.4 | 11.0 | 4.2 | 1.8 | -0.3 | 5.8 | nt
NC(=O)Nc1ccc(C(=O)OCC(=O)NC2CCCCC2)cc1 | 81.2* | -2.1 | 9.0 | -0.1 | 4.1 | -0.5 | 80.2*
CCCCCCCOC(=O)c1ccc(OC(=O)c2cccnc2)cc1 | 47.2* | 11.8 | 6.1 | 15.5 | 5.1 | 3.8 | 31.9*
O=C(COC(=O)c1c(F)cccc1Cl)NCC1CCCCC1 | 60.2* | 24.3 | 12.8 | 3.0 | 12.9 | 5.9 | 43.3*
O=C(NCCc1c[nH]c2ccccc12)/C(=C\c1cccnc1)NC(=O)c1ccccc1F | -1.9 | -0.3 | 12.0 | 5.5 | -2.9 | -13.8 | nt
Cn1cc(NC(=O)OCc2ccc(Cl)cc2)c(C(F)(F)F)n1 | 6.3 | -4.7 | 4.9 | 3.1 | 2.1 | -2.0 | nt
CCOC(=O)N1CCN(S(=O)(=O)N2CCCC(C(=O)NCc3ccccc3OC)C2)CC1 (centres undefined) | 5.7 | -4.4 | -3.5 | 2.4 | 3.1 | -2.0 | nt
CSCc1c(C(=O)OCC(=O)NC2CCCCC2)oc2ccccc12 | 56.6* | 3.7 | 3.5 | 0.3 | 14.1 | 26.0 | 60.1*
O=S(=O)(NCCC1=CCCCC1)c1c(Cl)cccc1Cl | 3.2 | -13.8 | 2.5 | 7.3 | -0.5 | 27.3 | nt
CC(=O)c1ccc(NC(=O)c2ccc(CNc3c(N4CCCC4)c(=O)c3=O)cc2)cc1 | 62.4* | 6.8 | -5.1 | 7.3 | 6.8 | 10.4 | 65.0*
CC(=O)c1ccc(NC(=O)c2ccc(CNc3c(N4CCOCC4)c(=O)c3=O)cc2)cc1 | 70.4* | 34.5 | 10.0 | 0.9 | -1.7 | -0.4 | 62.7*
Nc1ccc(C(=O)OCc2nc3c(ccc4ccccc43)[nH]2)cc1 | 80.0* | 25.0 | 10.7 | 4.3 | 17.2 | 2.6 | 82.0*
CC(SCc1nc2sc3c(c2c(=O)[nH]1)CCCC3)C(=O)Nc1ccccn1 (centres undefined) | 8.8 | -5.2 | 7.2 | 2.8 | 3.9 | 1.4 | nt
O=C(COC(=O)/C=C/c1cccc(F)c1)NC1CCCCCC1 | 81.8* | 33.2 | 7.7 | 6.4 | 10.0 | 9.5 | 80.0*
COc1ccc(C(=O)OCC(=O)Nc2cc(S(=O)(=O)N3CCOCC3)ccc2N2CCCC2)cc1 | 38.5* | 8.0 | 4.7 | 1.6 | 13.6 | 6.6 | 33.1*
O=C(COC(=O)c1cccc(N2C(=O)C3CC=CCC3C2=O)c1)c1ccccc1 (centres undefined) | 35.1* | -1.2 | 13.2 | 3.8 | 5.0 | 5.1 | 26.5
CCCc1nc2ccc(N)cc2c(=O)n1Cc1ccccc1Cl | 9.8 | -7.3 | 10.8 | -1.6 | 6.7 | 1.5 | nt
SMILES | PAFAH2 FP inh | PREPL inhibitor | PAFAH1B3 FP inh | PAFAH1B2 inh | pPAFAH inh | Apaf1 inhib | PAFAH2 confirm
O=C(COC(=O)c1cccc(F)c1)NC(=O)NCc1ccccc1 | 6.3 | 3.5 | 8.9 | 8.0 | 3.2 | 2.2 | nt
COc1ccc(C(=O)Nc2cccc3nc(C)ccc23)cc1OC | 3.3 | -1.1 | 7.7 | 4.9 | 5.4 | -7.6 | nt
COc1cc(OC)c(NS(=O)(=O)c2cc(C(=O)OCC(=O)NCC3CCCO3)ccc2OC)cc1Cl (centres undefined) | 70.5* | -11.5 | 14.0 | 9.3 | -3.3 | 9.3 | 52.1*
COc1ccccc1-c1nnc(SC(C(=O)c2c[nH]c3ccccc23)c2ccccc2)n1C (centres undefined) | -5.5 | 22.9 | -2.8 | 3.8 | 7.3 | 7.0 | nt
Cc1c(OCC(=O)NCc2cccnc2)ccc2c3c(c(=O)oc12)CCCC3 | 4.4 | -3.0 | 3.3 | 5.2 | 3.2 | 12.2 | nt
CCC(=O)Nc1sc2c(c1C(N)=O)CCC2 | -3.7 | 3.0 | -6.3 | 9.0 | -0.1 | -6.6 | nt
COc1ccccc1NS(=O)(=O)c1cc(NC(=O)CCC2CCCC2)ccc1N1CCOCC1 | -1.6 | -0.2 | 1.8 | 16.9 | 8.2 | 18.3 | nt
COc1ccccc1NC(=O)CC1Nc2ccccc2NC1=O (centres undefined) | 86.3* | 2.8 | 9.0 | 5.2 | 8.7 | 4.2 | -0.7
COc1cccc(/C=C/C(=O)OCC(=O)NCC2CCCCC2)c1OC | 79.5* | -0.6 | 4.5 | -0.5 | 8.1 | 6.6 | 79.0*
O=C(COC(=O)c1ccccc1Br)Nc1ccc(F)cc1 | 76.1* | 6.6 | 5.1 | 5.4 | 11.9 | 8.6 | 69.6*
O=C1C=CC(=O)C(CNc2ccc(C(=O)OCc3ccccc3)cc2)=C1 | 58.9* | nt | 15.1 | 8.0 | nt | nt | 37.0*
O=C(NCC(=O)N1CCOCC1)c1ccccc1 | 4.4 | 1.9 | 0.5 | 2.7 | 6.2 | -2.2 | nt
CCCN1CCC(=NNc2ccc(C(=O)O)cc2)CC1 | 35.2* | 8.4 | 11.8 | 3.0 | 2.8 | -9.2 | 2.5
COc1cc(C(=O)OCC(=O)Nc2cc(C)on2)c([N+](=O)[O-])cc1OC | 36.9* | 0.9 | 3.8 | -0.4 | 1.4 | -2.8 | 23.9
CN(C(=O)COC(=O)c1ccc(Cl)c(S(=O)(=O)N2CCCCC2)c1)C1(C#N)CCCCC1 | 30.3* | 1.4 | 3.3 | 1.1 | 1.5 | 6.3 | 15.2
CCOc1cc(/C=C/C(=O)OCC(=O)NCc2ccco2)cc(Cl)c1OC | 15.1 | -11.1 | 0.1 | 2.0 | 3.9 | 15.9 | nt
O=C(COC(=O)/C=C/c1cccc(F)c1)Nc1ccccc1 | 76.5* | 21.2 | 11.8 | 2.5 | 10.4 | 9.0 | 82.0*
Cc1c(NS(=O)(=O)c2cccc(C(=O)OCC(=O)N(C)C3CCCCC3)c2)c(=O)n(-c2ccccc2)n1C | 33.7* | 4.6 | 2.3 | 2.5 | 5.4 | 5.8 | 20.7
CC(C)CCNC(=O)c1c(CSc2ccccc2)noc1C(=O)NCc1ccccc1 | -29.5 | -6.2 | -2.4 | -1.3 | -6.9 | 12.8 | nt
O=C1CS/C(=N/N=C\c2ccn[nH]2)N1 | nt | 14.9 | nt | nt | -9.8 | -4.6 | nt

Screening data deposited in PubChem by several laboratories.
